# rCAG binder: binds r(CAG) RNA repeats; hit rate 1.3% among 370,000; inhibition, % at 3 µM; r(CAG) RNA repeat, TO-PRO-1 dye displacement fluorescence;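 active = inhibition above the plate cutoff, the mean of all test compounds on that plate plus 3 SD, cut at about 35% in these data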;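 also: 0% = DMSO alone and 100% = 100 µM mitoxantrone as full dye displacement; higher means more dye released from RNA so lower well fluorescence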
# TAAR1 antag: human TAAR1 antagonism; CHO RD-HGA16 TAAR1, Fluo-8 calcium fluorescence, antagonist; hit rate 1.5% among 360,000; inhibition, % at 3 µM;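 active = inhibition above a per-plate cutoff, the mean inhibition of test compounds on that plate plus 3 SD, cut at about 49% in these data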;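 also: 0% = DMSO plus EC80 beta-PEA response and 100% = DMSO alone without agonist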
# Target sequence (Q96RJ0 whole entry, looked up): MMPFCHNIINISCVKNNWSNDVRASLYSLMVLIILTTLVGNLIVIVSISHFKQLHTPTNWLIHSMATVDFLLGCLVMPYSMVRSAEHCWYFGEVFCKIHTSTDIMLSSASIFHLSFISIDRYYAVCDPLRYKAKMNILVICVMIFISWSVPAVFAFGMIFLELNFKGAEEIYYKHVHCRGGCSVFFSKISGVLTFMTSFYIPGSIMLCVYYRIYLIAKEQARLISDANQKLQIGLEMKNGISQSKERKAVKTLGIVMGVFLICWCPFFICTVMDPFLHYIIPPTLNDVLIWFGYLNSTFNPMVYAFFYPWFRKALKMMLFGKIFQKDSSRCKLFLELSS
#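 System: RD-HGA16 CHO cells with stable hTAAR1 and Gα16 | Probe or stimulus: EC80 β-phenethylamine stimulus | Dosing: 3 µM, single point | Times: Dye loading 75 min at 37 °C, then 30 min room temperature | Measured by: Fluo-8 calcium-sensitive fluorescence | Read-out basis: % inhibition of agonist calcium response | Replicates: n of 1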
# HCV core dimer: blocks dimerization of HCV core protein; TR-FRET GST/Flag-core106 dimerization, 1536-well; inhibition, % at 5 µM; hit rate 0.33% among 300,000; AID 1899;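 active = inhibition above the mean of all tested compounds plus 3 SD, set per screening campaign, cut at about 45% in these data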
#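 test system = GST/Flag-tagged HCV core106 proteins | probe or stimulus = Eu donor and XL665 acceptor anti-tag antibodies | times = compound-protein-antibody incubation 4 h at 22.5 °C | signal = TR-FRET, excitation 340 nm, emission 617 and 671 nm | measure = percent inhibition of core106 dimerization signal | controls = wells lacking GST-core106 and wells with excess unlabelled core106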
# TAAR1 ag: agonists of human TAAR1; Q96RJ0; CHO RD-HGA16 TAAR1, Fluo-8 calcium fluorescence; vehicle wells 0%, saturating PEA agonist 100%; activation, % at 3 µM; hit rate 0.99% among 360,000; AID 624467;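 active = activation above the mean activation of all test compounds in the run plus 3 SD, cut at about 38% in these data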
#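 Test system: RD-HGA16 (CHO) cells co-expressing Gα16 and hTAAR1; dosing: one-point dosing at 3 µM (nominal); timing: 17-24 h seeding, 75 min 37 °C dye, 30 min RT; signal: kinetic Fluo-8 calcium fluorescence; read-out basis: % activation relative to PEA EC100 response; controls: DMSO and PEA EC100; replicates: n 1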
# HCV NS3 hel inh: blocks Hepatitis C virus NS3 helicase unwinding; NS3 helicase DNA unwinding, Cy5 molecular beacon fluorescence; hit rate 0.56% among 290,000; inhibition, % at 10.9 µM;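 active = inhibition above the mean of all tested compounds plus 3 SD, set per campaign, cut at about 35% in these data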;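 also: 0% = DMSO wells and 100% = thioflavine S control wells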
#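 Compound dosing – single dose, 10.9 µM nominal final, DMSO 0.8% final · System – NS3 helicase fragment of HCV · Buffer or medium – MOPS pH 6.5, MgCl2, DTT, Tween20, BSA · Signal – Cy5 beacon fluorescence read at start and 1 h · Also added – annealed dual-labelled DNA beacon duplex, ATP-started · Schedule – 1 h at 25 °C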
# TAAR1 ag confirm: confirmation of human TAAR1 agonists. shares compounds with TAAR1 ag. CHO RD-HGA16 TAAR1, Fluo-8 calcium fluorescence; scaled: DMSO 0%, maximal phenethylamine 100%. activation, % at 3 µM. hit rate 82% among 2,400. AID 651783;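 active = activation above a cutoff set at the run's mean compound activation plus 3 SD, cut at about 39% in these data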
# Ga16 nonsel ag: counter-screen for TAAR1 agonists: nonselective agonists in parental cells; AID 651787; activation, % at 3 µM; shares compounds with TAAR1 ag; CHO-Ga16 parental, Fluo-8 calcium fluorescence; normalized to maximal ATP response, DMSO zero; hit rate 50% among 2,400;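 active = activation above the run cutoff, the mean activation over all tested wells plus 3 SD, cut at about 12% in these data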;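 also: 0% = DMSO wells and 100% = maximal ATP response on the peak over basal ratio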
# TAAR1 desensitize: counter-screen for human TAAR1 agonists: agonists that desensitize TAAR1 | shares compounds with TAAR1 ag | hit rate 46% among 2,400 | inhibition, % at 3 µM | CHO RD-HGA16 hTAAR1, Fluo-8 calcium, beta-PEA response inhibition | AID 651951;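 active = inhibition above the run cutoff, the mean inhibition of all test compounds plus 3 SD, cut at about 49% in these data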;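 also: beta-PEA stimulus applied at its EC80; loss of beta-PEA calcium signal after compound pretreatment read as receptor desensitization; 0% = DMSO with beta-PEA at EC80 and 100% = DMSO alone without agonist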
# Ga16 antag count: counter-screen for TAAR1 agonists: nonselective Ga16 antagonists | shares compounds with TAAR1 ag | CHO-Ga16 ATP-induced calcium, Fluo-8 fluorescence | inhibition, % at 3 µM | hit rate 39% among 2,400;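 active = inhibition above the plate's mean compound inhibition plus 3 SD, computed per plate, cut at about 22% in these data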;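 also: 0% = EC80 ATP with DMSO and 100% = DMSO wells without ATP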
# Numbers without * were called inactive; · = no result given. The list is not random: actives were taken first. Their share in the collection is about 3.7%.
SMILES,rCAG binder,TAAR1 antag,HCV core dimer,TAAR1 ag,HCV NS3 hel inh,TAAR1 ag confirm,Ga16 nonsel ag,TAAR1 desensitize,Ga16 antag count
COc1ccc(C(OCC(O)CNCCc2ccccc2)c2ccc(OC)cc2)cc1 (stereo not drawn),1,97*,·,104*,-39,104*,18*,101*,27*
Cc1[nH]nc2c1C(c1ccc(Br)cc1)N(c1ccccc1)C2=O (stereo not drawn),3,-19,·,0,·,·,·,·,·
O=C(Nc1ccccc1)Nc1nccs1,0,18,2,47*,-5,85*,3,49*,7
COC1=C[C@H](C(=O)NCc2ccc(Cl)cc2)C(C)C(c2ccccc2)CC1=O (stereo partly drawn),8,·,·,·,·,·,·,·,·
COc1ccc(S[C@]2(C(=O)N3CCN(c4ncccn4)CC3)CC(=O)N(S(=O)(=O)c3ccc(F)cc3)[C@@H]2c2ccc(OC)cc2)cc1,12,·,·,·,·,·,·,·,·
CC(=O)c1ccc(N2CCN(Cc3cc(=O)n4c(-c5ccccc5)csc4n3)CC2)cc1,8,-2,·,-2,·,·,·,·,·
CCCNC(=O)c1ccccc1NS(=O)(=O)c1ccc(OC)c(OC)c1,2,13,1,1,0,·,·,·,·
O=C(O)C1C2CCC(C2)C1C(=O)NCCc1ccc(F)cc1 (stereo not drawn),-4,79*,0,78*,7,77*,6,55*,13
CCc1ccc(OCC(=O)NNC(=S)NC(=O)C2CCCCC2)c(Br)c1,1,43,8,80*,32,78*,47*,62*,45*
O=C(CSC(=S)N1CCCC1)c1cc(Br)cc(Br)c1O,25,16,37,4,6,·,·,·,·
CCN(CC)CCCNC(=O)c1cc(-c2ccccc2)c(N2CCCCC2)s1,2,8,-4,53*,-95,55*,34*,40,18
Cc1ccccc1-c1cc2nc(-c3ccc([N+](=O)[O-])cc3)cc(=O)n2[nH]1,4,5,2,0,4,·,·,·,·
COC(=O)[C@]12C[C@H](CC(=O)N3CCCCC3)C(=O)N(Cc3ccc(Cl)cc3Cl)C1=C[C@H](C1CCCC1)O[C@@H]2C,7,·,·,·,·,·,·,·,·
O=C(NCCc1ccccc1)Nc1ccc(Cl)cc1,0,37,-3,47*,7,46*,21*,42,28*
CCN1Cc2nnn(CC3CCCCC3)c2-c2ccccc2S1(=O)=O,-2,·,·,·,·,·,·,·,·
COc1cc(C(c2nnnn2C2CCCC2)N2CCc3ccccc3C2)ccc1O (stereo not drawn),1,100*,10,85*,-5,91*,0,97*,7
COc1ccc(Cc2nnc(NC(=O)CSc3ccc(Cl)cc3)s2)cc1OC,4,35,·,87*,-6,75*,42*,36,20
CC(NCC(O)COCCC12CC3CC(CC(C3)C1)C2)c1ccccc1 (stereo not drawn),0,87*,-18,84*,-75,70*,42*,77*,64*
Cc1ccccc1CNC(=O)CN1CCCc2ccccc21,1,·,·,·,·,·,·,·,·
COc1cccc(-c2c(C(=O)N/N=C/c3ccoc3)nnn2-c2nonc2N)c1,8,-13,-2,72*,17,129*,76*,40,14
COc1ccc(CNC(=O)[C@H](C)[C@@H]2C[C@@]2(C)[C@@H](NC(=O)OCc2ccccc2)c2ccccc2)cc1OC,0,28,0,18,-4,·,·,·,·
CS(=O)(=O)c1ccc(Nc2nc(C(N)Cc3ccccc3)cs2)cc1 (stereo not drawn),6,3,·,47*,·,75*,2,48,14
